Screening data as filed in PubChem BioAssay.
Mdm2 ligase inh = blocks human Mdm2 ubiquitin ligase activity | 210,000 compounds, 0.11% hits | Q00987 | cell-based MDM2 ubiquitination luciferase reporter, 2 h; 0 = plate control, 100 = twice control, blank-subtracted | signal enhancement, % at 5 µM;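 active means signal enhancement of 30% or more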;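 further: luminescence tracks abundance of the self-degrading MDM2-luciferase fusion protein; higher signal means inhibition of MDM2 E3 ligase activity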
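Test system: stable mammalian line carrying autodegrading MDM2–luciferase fusion reporter; quantity: 2000 cells in each well; times: 4 h cell settling then 2 h compound exposure, 37 °C; detection: luminescence with SteadyLite reagent, 15 min at room temperature; evaluation: percent signal gain over controls, blank-subtracted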
Wee1 stabilizer = inhibitors of human Wee1 degradation. 220,000 compounds, 1.2% hits. HeLa Luc-Wee1K328M stability, luciferase luminescence; 100% = proteasome inhibitor MG132 effect. reporter increase, % at 5 µM;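 active means activation above the mean of all tested compounds plus 3 SD, set per screening run, cut at about 8.8% in these data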;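 further: cells exposed to compound for 20 h before luminescence read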
14-3-3 Bad inh = disrupts binding of bovine 14-3-3 zeta to phospho-Bad peptide. P63103. TR-FRET 14-3-3zeta/Dy647-pBad peptide displacement, 1 h. inhibition, % at 21.7 µM. 220,000 compounds, 0.71% hits;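 active means inhibition above about 70%, limit read from the data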
Target sequence (P63103 whole entry, looked up): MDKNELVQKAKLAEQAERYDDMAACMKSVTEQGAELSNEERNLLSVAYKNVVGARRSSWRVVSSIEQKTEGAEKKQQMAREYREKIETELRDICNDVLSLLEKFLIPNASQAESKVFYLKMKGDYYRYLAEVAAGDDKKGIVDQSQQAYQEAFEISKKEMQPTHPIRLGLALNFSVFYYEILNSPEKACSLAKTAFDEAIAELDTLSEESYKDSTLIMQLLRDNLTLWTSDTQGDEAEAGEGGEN
Tb hexokinase = T. brucei hexokinase 1 inhibition; 220,000 compounds, 0.11% hits; inhibition, % at 10 µM; recombinant TbHK1, G6PDH-coupled NADH A340; AID 1430;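 active means inhibition of 50% or more in the single-dose primary screen; inactive means inhibition below 50%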
Hck-Nef inh = human Hck-Nef kinase inhibition. inhibition, % at 20 µM. P08631. Recombinant Hck-YEEI plus Nef, Z-Lyte FRET kinase assay. AID 463187. 220,000 compounds, 0.68% hits;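 active means Hck-Nef kinase inhibition above about 50%, limit read from the data; inactive means inhibition below that limit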
Hck Nef conf = Hck-Nef kinase inhibition, confirmation; Recombinant Hck-YEEI:Nef, Z-Lyte FRET kinase assay; 1,300 compounds, 28% hits; calls only at 10 µM; shares compounds with Hck-Nef inh;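 active means average inhibition of at least 50%, with Z-scores no higher than 3 in both the phospho-tyrosine peptide and fluorescence counterscreens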
Numbers stand for hits; - = inactive; . = not tested or not shown; + = active, no number. Only some compounds are listed: those with a hit (about 2.7% of all), similar ones and a draw of the others.

SMILES | Mdm2 ligase inh | Wee1 stabilizer | 14-3-3 Bad inh | Tb hexokinase | Hck-Nef inh | Hck Nef conf
Cn1c(=O)oc2cc(S(=O)(=O)NCc3ccccc3)ccc21 | - | - | - | - | - | .
Cc1cc(=O)[nH]c(NCCO)n1 | - | - | - | - | - | .
Cc1nccn1CC(=O)N/N=C/c1cccs1 | - | - | - | - | - | .
CC(=O)/C(N=Nc1c(C)n(C)n(-c2ccccc2)c1=O)=C(\C)O | - | - | - | - | - | .
N#CCC(=O)N/N=C/c1coc2ccccc2c1=O | - | - | - | - | 81 | +
COc1cc2ncnc(NCc3ccco3)c2cc1OC | - | - | - | - | 53 | -
CCCCC/C(=N\NC(=O)Nc1ccccc1)c1ccccc1 | - | 9.2 | - | - | - | .
COc1ccc(/C=C2\C(=O)ON=C2c2cccc([N+](=O)[O-])c2)cc1 | - | - | - | - | 53.4 | -
